CHOP inh = blocks CHOP induction under ER stress; 220,000 compounds, 3.8% hits; CHO-K1 CHOP-promoter luciferase, tunicamycin-induced, 15-18 h; inhibition, % at 10 µM;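 active = compounds that reduced the stress-induced luciferase reporter signal by more than about 70% of percent inhibition, limit read from the data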
CTSL1 counter = counter-screen for PFM18AAP inhibitors: inhibitors of F. hepatica cathepsin L1 | recombinant F. hepatica cathepsin L1, Z-Leu-Arg-MCA fluorescence | inhibition, % at 5.96 µM | 300,000 compounds, 0.49% hits | AID 1906;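 active = inhibition above the mean of all tested compounds plus 3 SD, set per screening campaign, cut at about 17% in these data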
UCH37 inh = blocks the human deubiquitinase UCH37 | Q9Y5K5 | purified proteasome/UCH37, Ub-AMC cleavage fluorescence | inhibition, % (test concentration not listed) | 330,000 compounds, 0.33% hits | AID 588478;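 active = mean inhibition over replicate wells above about 20%, limit read from the data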
Target sequence (Q9Y5K5 whole entry, looked up): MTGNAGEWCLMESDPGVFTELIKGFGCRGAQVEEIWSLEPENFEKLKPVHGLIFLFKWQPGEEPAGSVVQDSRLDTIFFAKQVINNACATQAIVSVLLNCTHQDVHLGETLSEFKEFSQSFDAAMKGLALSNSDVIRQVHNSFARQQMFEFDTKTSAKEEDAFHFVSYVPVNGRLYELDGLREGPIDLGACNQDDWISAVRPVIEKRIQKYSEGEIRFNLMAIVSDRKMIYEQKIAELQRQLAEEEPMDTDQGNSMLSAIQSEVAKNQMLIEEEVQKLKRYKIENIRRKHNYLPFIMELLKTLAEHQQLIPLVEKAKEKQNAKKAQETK
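assay system = human UCH37 enzyme supplied as purified proteasome complex | amount = proteasome at 0.15 nM in the dispensed enzyme solution | schedule = 30 min compound-proteasome preincubation then 25 min substrate reaction, room temperature | measured by = fluorescence, ex 355 nm, em 460 nm | benchmarks = no-proteasome wells (full inhibition) and compound-free wells (no inhibition)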
UPR CHOP act = apoptotic UPR (CHOP) activation; CHO-CHOP luciferase reporter, luminescence; percent of tunicamycin response over DMSO baseline; activation, % at 10 µM; 330,000 compounds, 0.34% hits; AID 449763;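 active = at 10 µM dose, activation of 40% or more, normalized to positive control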
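assay system = CHO CHOP reporter cells | amount = 500 CHO-CHOP cells per well | buffer or medium = F12 with 10% FBS | incubation = 16-18 h cell attachment, then 6 h compound exposure, 37 °C | detection = luminescence read with Steady-Glo | read-out = percent activation relative to tunicamycin control | controls = tunicamycin high control, DMSO low control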
XBP1 UPR activ = adaptive UPR (XBP1) activation; CHO-XBP1 luciferase reporter, IRE1-XBP1 UPR activation, luminescence; percent of tunicamycin response, DMSO as zero; activation, % at 20 µM; 330,000 compounds, 0.33% hits;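 active = versus positive control, 20 µM dose yields 30% or more activation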
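Signal: luciferase luminescence; Assay system: CHO-XBP1 luciferase reporter cells; Amount: one thousand reporter cells per well; Dosing: 20 µM single concentration, DMSO 1%; Benchmarks: high control tunicamycin 10 µg/mL final, low control DMSO vehicle only; Schedule: 6 h compound exposure at 37 °C, 5% CO2; Evaluation: percent activation relative to tunicamycin reference.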
CHOP confirm = confirmation of CHOP induction inhibitors; inhibition, % at 10 µM; CHO-CHOP promoter luciferase reporter, tunicamycin-induced, luminescence; 2,100 compounds, 45% hits; shares compounds with CHOP inh;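 active = mean of three repeat readings of reporter signal inhibition above a set limit, cut at about 70% in these data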
CHOP UPR conf = apoptotic UPR (CHOP) activation, confirmed. shares compounds with UPR CHOP act. CHO-CHOP cells, CHOP-luciferase reporter luminescence; percent of tunicamycin response, DMSO as zero. activation, % at 10 µM. 1,000 compounds, 64% hits. AID 463112; in the data active = activation above about 33%
A number is an active result; n = inactive; x = no result shown. The entries come from a sample that favours hits as a whole.

SMILES	CHOP inh	CTSL1 counter	UCH37 inh	UPR CHOP act	XBP1 UPR activ	CHOP confirm	others
Nc1ccccc1C(=O)OCCc1ccccc1	x	x	n	n	n	x
O=C1NC(=O)N(c2ccccc2)C(=O)/C1=C/c1ccc(Sc2ccccc2)o1	104	n	n	x	x	n
O=C(COc1ccccc1)Nc1ccc(Cl)cc1C(=O)c1ccccc1	96	n	n	n	n	n
CN(C)c1ccc(NC(=O)CN2C(=O)CN=C(c3ccccc3)c3ccccc32)cc1	x	n	n	n	n	x
CCOC(=O)c1cc(C)sc1N=CC1C(=O)NC(=S)NC1=O	x	x	n	x	x	x
NC(=O)CI	n	x	x	x	x	x
CCOC(=O)c1ccc(N=C(C)c2c(O)[nH]c(=O)[nH]c2=O)cc1	n	n	n	n	n	x
CCn1nc(-c2cccs2)nc2c(=O)n(C)c(=O)nc1-2	x	x	95	x	x	x
CCCCn1c(=O)c(C(=O)Nc2cccc(C)c2)c(O)c2ccccc21	x	n	n	n	n	x
O=c1[nH]c(O)c(C=Nc2ccccc2Sc2ccccc2)c(=O)[nH]1	100	n	n	n	n	n
O=c1[nH]c(=O)n(C2CCCCC2)c(O)c1/C=C/C=Nc1ccccc1	100	n	n	n	n	n
Cc1ccc(OCC(=O)Nc2ccc(Cl)cc2C(=O)c2ccccc2)cc1	n	n	n	n	n	x
CC1=CC2/C=C(\C)CCC(O)C(O)/C=C/C(=O)C23C(=O)NC(CC(C)C)C3C1C (configuration not stated)	105	n	x	n	n	125
CCOC(=O)c1sc(N=Nc2c(O)[nH]c(=O)[nH]c2=O)c(C(=O)OCC)c1C	105	n	n	n	n	106
COc1ccc(N2C(=O)/C(=C/c3cccs3)C(=O)NC2=S)cc1	104	n	n	462	n	n	CHOP UPR conf=157
CC(=O)c1c(O)n(-c2cccc(Cl)c2)c(=O)[nH]c1=O (tested in a mixture with another compound)	n	n	n	n	n	x
C=C1[C@@H](O)[C@]23C[C@@H]1[C@@H](O)C[C@H]2[C@@]12C4[C@@H]3C[C@@H]1[C@@](C)(CC[C@@H]2O)CN4CC	x	x	n	x	x	x
COc1ccc2c(c1)[C@]13CCCC[C@@H]1[C@H](C2)N(C)CC3	x	x	n	x	x	x
Cc1ccc(/C=C2\C(=O)NC(=S)N(c3ccc(F)cc3)C2=O)s1	103	n	n	393	n	n	CHOP UPR conf=n
Nc1cc(Cl)c2nonc2c1[N+](=O)[O-]	108	n	n	x	x	121
C=C(CO)CC1CC(O)[C@]2(C)OC3CC4OC5C[C@]6(C)O[C@]7(C)CCC8OC9C[C@]%10(C)OC%11C(C)=CC(=O)OC%11CC%10OC9C[C@@H](C)C8OC7CC6O[C@]5(C)C/C=C\C4OC3CC2O1 (some centres not stated)	n	n	n	n	n	x
OC(c1ccccc1)(c1ccccc1)C1CCNCC1	108	n	n	n	n	n
O=c1[nH]c(=S)n(C2CC2)c(O)c1C=Nc1cccc(C(F)(F)F)c1	95	n	n	46	n	x	CHOP UPR conf=36
Cc1cccc(N2C(=O)CN(Cc3ccccc3)C2=S)c1	x	n	n	n	n	x
CCOC(=O)c1c(-n2c(C)cc(C=C3C(=O)NC(=S)NC3=O)c2C)sc2c1CCCC2	107	n	n	185	n	140	CHOP UPR conf=n
SMILES	CHOP inh	CTSL1 counter	UCH37 inh	UPR CHOP act	XBP1 UPR activ	CHOP confirm	others
COc1ccc(N2C(=O)/C(=C/C=C/c3ccccc3[N+](=O)[O-])C(=O)NC2=S)cc1	n	x	n	355	n	x	CHOP UPR conf=90
N#Cc1c(N=CC2C(=O)NC(=S)NC2=O)sc2c1CCCC2	x	x	n	x	x	x
Nc1ccc(C(=O)NN=C2CN3CCC2CC3)cc1	x	x	n	x	x	x
CCOC(=O)c1c(-n2c(C)cc(/C=C3/C(=O)NC(=O)N(CC)C3=O)c2C)sc2c1CCCC2	x	n	n	n	n	x
COc1ccc(CN2C(=O)NC(=O)/C(=C\c3ccco3)C2=O)cc1	105	n	n	n	n	n
CC(C)c1ccc(N2C(=O)NC(=O)/C(=C\C=C\c3ccco3)C2=O)cc1	104	n	n	250	n	x	CHOP UPR conf=254
C=C1C(=O)O[C@@H]2C[C@@H](C)[C@@H]3C=CC(=O)[C@@]3(C)[C@@H](O)[C@H]12	107	n	n	n	n	119
Oc1cccc(C=NNP(=S)(c2ccccc2)c2ccccc2)c1	x	x	n	x	x	x
COc1cccc(C2/C(=C(/O)c3ccc4c(c3)OCO4)C(=O)C(=O)N2CCN2CCOCC2)c1 (configuration not stated)	x	n	n	n	n	x
CCOc1ccc(N=Cc2c(O)n(C(C)(C)C)c(=O)[nH]c2=O)cc1	99	n	n	n	n	127
CC(=NNP(=S)(c1ccccc1)c1ccccc1)c1ccc(O)cc1O	x	x	n	x	x	x
CC(=NO)c1ccc2ccc3ccccc3c2c1	x	x	n	x	x	x
COc1cc(/C=C/[N+](=O)[O-])ccc1O	n	n	n	189	n	x	CHOP UPR conf=54
CCC12CN3CCN(CC(C3)C1=NNC(=O)c1ccncc1)C2	x	x	n	x	x	x
CC(=O)C1C2c3ccccc3OC1(C)N=c1sc(=Cc3cnn(C)c3)c(=O)n12 (configuration not stated)	x	x	n	x	x	x
C=C(C=O)CC1CC(O)[C@]2(C)OC3CC4OC5C[C@]6(C)O[C@]7(C)CCC8OC9C[C@]%10(C)OC%11C(C)=CC(=O)OC%11CC%10OC9C[C@@H](C)C8OC7CC6O[C@]5(C)CC5OC5C4OC3CC2O1 (some centres not stated)	105	n	n	n	n	127
CC(=O)Nc1ccc(C(=O)OCC(=O)Nc2ccc(Cl)cc2C(=O)c2ccccc2)cc1	n	n	n	n	n	x
NC(N)=NN=Cc1ccc(N2CCOCC2)cc1	x	x	n	x	x	x
COc1cccc(CC(=O)Nc2cc(S(=O)(=O)N3CCOCC3)ccc2N2CCN(C)CC2)c1	x	x	n	n	n	x
O=c1ccc2ccc(OCc3ccccc3)cc2o1	x	n	n	n	n	x
COCCCn1c(N)c(C(=O)NCCC(C)C)c2nc3ccccc3nc21	99	n	n	n	n	99
CCN1/C(=C\C=C\C2=[N+](CC)c3ccccc3C2(C)C)C(C)(C)c2ccccc21	103	n	n	46	n	140	CHOP UPR conf=n
CCCCCCOC(=O)c1ccccc1N	97	n	n	n	n	103
C=CCn1c(O)c(C=NCCCOc2ccc(CC)cc2)c(=O)[nH]c1=S	77	n	n	n	n	x
COC(=O)C(O)(c1ccc(NC(=S)NC(=O)c2ccc(Cl)cc2Cl)c(C)c1)C(F)(F)F (configuration not stated)	98	n	n	n	n	106

From PubChem BioAssay
